Activity calls are given as the source filed them. The calls are words filed in the database; no cut-off is given here.

For experiment [1], the target named is Sigma non-opioid intracellular receptor 1 (Cavia porcellus, UniProt Q60492). The experiment can be described thus: Displacement of [3H]-(+)-pentazocine from sigma 1 receptor in guinea pig brain membranes after 150 mins. In kind it is cell membranes, Membrane.
Experiment [2] in a line: Displacement of [3H]DTG from sigma 2 receptor in guinea pig brain membranes after 120 mins. In kind it is cell membranes, Cavia porcellus, Membrane. (In general: In a radioligand displacement assay an active substance lowers the binding of a labelled ligand.)
For a further experiment, the species on record is Cavia porcellus. The experiment can be described thus: Selectivity ratio of Ki for sigma 1 receptor in guinea pig brain membranes to Ki for sigma 2 receptor in guinea pig brain membranes. In kind it is cell membranes.
In experiment [3] the target is Mu-type opioid receptor (Rattus norvegicus) (UniProt P33535). The experiment is described as follows: Displacement of [3H]naloxone from mu opioid receptor in rat brain membranes. In kind it is cell membranes.
Experiment [4] addresses D(1A) dopamine receptor (Rattus norvegicus) (UniProt P18901). The experiment is described as follows: Binding affinity to dopamine D1 receptor in rat striatum. In kind it is tissue-based.
The target of experiment [5] is D(2) dopamine receptor (Rattus norvegicus) (UniProt P61169). The experiment can be described thus: Binding affinity to dopamine D2 receptor in rat striatum. The format is tissue-based.
Experiment [6] addresses D(3) dopamine receptor (Rattus norvegicus) (UniProt P19020). The experiment can be described thus: Binding affinity to dopamine D3 receptor in rat olfactory tubercle. The format is tissue-based.
Experiment [7] is described as follows: Binding affinity to dopamine D4.2 receptor.
Experiment [8] has as its target 5-hydroxytryptamine receptor 2A (Rattus norvegicus) (UniProt P14842). The experiment is described as follows: Binding affinity to 5-HT2A receptor in rat cortex. In kind it is tissue-based.
For experiment [9], the target named is Adrenergic receptor alpha-1 (Rattus norvegicus) (UniProt P15823+P23944+P43140). The experiment can be described thus: Binding affinity to adrenergic alpha1 receptor in rat cortex.
The nature of experiment [10]: Agonist activity at sigma 2 receptor in guinea pig longitudinal muscle/myenteric plexus assessed as inhibition of electrically-induced contraction. In kind it is functional. Conditions: Cavia porcellus. A digest of the protocol:
(§1)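 Guinea pig ileum preparation with sigma-1 receptors desensitized. Electrically evoked contractions recorded in an isolated organ bath; a dose-response curve was built from the inhibition of the evoked contractions.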

The nature of experiment [11]: Partial agonist activity at sigma 2 receptor in guinea pig longitudinal muscle/myenteric plexus assessed as inhibition of electrically-induced contraction. The format is functional, Cavia porcellus. The method, boiled down: as §1
Another experiment relates to LNCaP. The experiment is described as follows: Antiproliferative activity against human LNCAP cells at 100 uM after 48 hrs. The format is functional, cell-based. The method, boiled down:
(§2)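 LNCaP (hormone-sensitive) and PC3 (hormone-refractory) prostate tumour cells exposed to 100 μM compound for 48 h; antiproliferative effect measured. Haloperidol and haloperidol metabolite II run as references.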

Another experiment has as its system PC-3. The experiment can be described thus: Antiproliferative activity against human PC3 cells at 100 uM after 48 hrs. In kind it is functional, cell-based. A digest of the protocol:
as §2

The target in experiment [12] is Sigma non-opioid intracellular receptor 1 (Cavia porcellus) (UniProt Q60492). The experiment is described as follows: Displacement of [3H]-(+)-pentazocine from sigma 1 receptor in guinea pig brain membranes after 150 mins in presence of 1 mM to 250 uM of phenytoin. In kind it is cell membranes. To be noted: Membrane. A digest of the protocol: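 Guinea pig brain [3H](+)-pentazocine competition binding run without phenytoin and with 250 μM or 1 mM phenytoin. Ki ratios (control/with phenytoin) computed. Hill analysis of competition curves. Cocaine served as the putative σ1 agonist control.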

The subject of experiment [13] is Rattus norvegicus. The experiment is described as follows: Antinociceptive activity in Sprague-Dawley rat assessed as mean AUC of thermal-stimulus induced tail flick latency for 60 mins at 1 mg/kg, sc. Also on record: dose 1 mg/kg. The format is functional, organism-based. A digest of the protocol:
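Rats given test compound 1 mg/kg sc alone. Tail flick latency to thermal stimulation, expressed as percent change from basal, tracked over a 60 min window. Summarised as mean area under the curve (MAUC) after the last injection. Compared against saline-treated rats, n = 8–10 per group, mean ± SD, significance at p < 0.05.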
Background: In hot-plate and tail-flick tests a longer latency is read as antinociception.

Experiment [14] has as its system Rattus norvegicus. The experiment can be described thus: Potentiation of (-)-U50488H-induced antinociceptive activity in Sprague-Dawley rat assessed as mean AUC of thermal-stimulus induced tail flick latency for 60 mins at 1 mg/kg, sc treated 45 mins before (-)-U50488H challenge. In kind it is functional. Conditions: route subcutaneous. The method, boiled down: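 Rats were pretreated sc with test compound at 1 mg/kg 45 min before the κ agonist (−)-U50,488H at 5 mg/kg sc. Thermal-stimulus tail flick latency was taken as percent change from basal over 60 min and summarised as MAUC after the last injection. Groups were compared with saline- and U50,488H-only groups, n = 8–10, mean ± SD, p < 0.05.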

Sequence of Sigma non-opioid intracellular receptor 1 (Q60492 whole entry): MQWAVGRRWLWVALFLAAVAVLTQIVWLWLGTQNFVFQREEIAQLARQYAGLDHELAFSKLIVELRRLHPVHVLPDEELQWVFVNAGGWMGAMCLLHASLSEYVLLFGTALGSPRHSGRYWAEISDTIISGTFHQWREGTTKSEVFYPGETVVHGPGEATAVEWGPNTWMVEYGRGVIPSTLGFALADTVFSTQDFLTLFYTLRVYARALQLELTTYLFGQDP
Sequence of Sigma non-opioid intracellular receptor 1 (Cavia porcellus) (Q60492 whole entry): as above
Sequence of D(1A) dopamine receptor (Rattus norvegicus) (P18901 whole entry): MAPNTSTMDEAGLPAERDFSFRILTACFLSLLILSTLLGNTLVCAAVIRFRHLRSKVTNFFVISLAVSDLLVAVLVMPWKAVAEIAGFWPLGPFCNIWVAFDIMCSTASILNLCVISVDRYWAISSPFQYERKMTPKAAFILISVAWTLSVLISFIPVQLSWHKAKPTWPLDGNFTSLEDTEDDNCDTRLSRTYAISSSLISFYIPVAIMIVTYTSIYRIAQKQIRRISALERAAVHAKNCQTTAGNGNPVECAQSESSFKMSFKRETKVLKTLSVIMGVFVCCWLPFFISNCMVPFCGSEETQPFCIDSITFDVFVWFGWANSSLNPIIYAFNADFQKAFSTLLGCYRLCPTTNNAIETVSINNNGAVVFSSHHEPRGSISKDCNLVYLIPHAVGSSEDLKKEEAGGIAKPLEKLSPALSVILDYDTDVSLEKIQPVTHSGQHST
Sequence of Mu-type opioid receptor (Rattus norvegicus) (P33535 whole entry): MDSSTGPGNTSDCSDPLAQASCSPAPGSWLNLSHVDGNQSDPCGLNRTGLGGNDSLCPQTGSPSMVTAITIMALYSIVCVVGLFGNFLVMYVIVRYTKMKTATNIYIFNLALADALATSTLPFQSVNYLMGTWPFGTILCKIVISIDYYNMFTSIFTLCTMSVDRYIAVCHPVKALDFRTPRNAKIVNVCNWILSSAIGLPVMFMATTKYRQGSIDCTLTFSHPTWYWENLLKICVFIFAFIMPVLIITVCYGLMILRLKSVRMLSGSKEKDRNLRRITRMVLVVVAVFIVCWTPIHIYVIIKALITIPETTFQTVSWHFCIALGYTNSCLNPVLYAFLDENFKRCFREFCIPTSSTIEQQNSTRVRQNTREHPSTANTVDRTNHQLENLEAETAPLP
Sequence of D(3) dopamine receptor (Rattus norvegicus) (P19020 whole entry): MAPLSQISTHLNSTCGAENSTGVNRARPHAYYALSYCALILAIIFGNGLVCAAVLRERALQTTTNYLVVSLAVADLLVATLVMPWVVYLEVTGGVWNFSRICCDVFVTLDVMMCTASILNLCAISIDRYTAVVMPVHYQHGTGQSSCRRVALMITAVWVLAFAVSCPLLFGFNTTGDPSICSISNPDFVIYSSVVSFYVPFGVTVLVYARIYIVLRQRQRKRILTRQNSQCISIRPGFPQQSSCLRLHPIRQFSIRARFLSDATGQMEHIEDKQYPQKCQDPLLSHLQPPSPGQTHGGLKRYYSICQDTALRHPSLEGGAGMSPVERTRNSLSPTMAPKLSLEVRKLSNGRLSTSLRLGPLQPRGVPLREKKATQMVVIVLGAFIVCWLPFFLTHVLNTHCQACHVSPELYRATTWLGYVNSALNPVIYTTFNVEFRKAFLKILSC
Sequence of D(2) dopamine receptor (Rattus norvegicus) (P61169 whole entry): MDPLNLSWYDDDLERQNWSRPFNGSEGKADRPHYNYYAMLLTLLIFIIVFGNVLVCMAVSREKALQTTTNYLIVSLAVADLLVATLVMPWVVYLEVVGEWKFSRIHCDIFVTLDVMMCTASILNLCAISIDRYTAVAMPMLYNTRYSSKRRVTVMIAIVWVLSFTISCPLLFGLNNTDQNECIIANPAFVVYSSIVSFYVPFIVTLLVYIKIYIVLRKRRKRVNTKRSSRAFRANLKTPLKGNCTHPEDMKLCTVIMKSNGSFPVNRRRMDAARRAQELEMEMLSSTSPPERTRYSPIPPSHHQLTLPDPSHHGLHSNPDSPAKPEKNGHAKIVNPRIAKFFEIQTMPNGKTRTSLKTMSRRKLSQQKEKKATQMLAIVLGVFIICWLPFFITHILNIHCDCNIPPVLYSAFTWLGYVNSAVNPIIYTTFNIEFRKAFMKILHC
Sequence of 5-hydroxytryptamine receptor 2A (Rattus norvegicus) (P14842 whole entry): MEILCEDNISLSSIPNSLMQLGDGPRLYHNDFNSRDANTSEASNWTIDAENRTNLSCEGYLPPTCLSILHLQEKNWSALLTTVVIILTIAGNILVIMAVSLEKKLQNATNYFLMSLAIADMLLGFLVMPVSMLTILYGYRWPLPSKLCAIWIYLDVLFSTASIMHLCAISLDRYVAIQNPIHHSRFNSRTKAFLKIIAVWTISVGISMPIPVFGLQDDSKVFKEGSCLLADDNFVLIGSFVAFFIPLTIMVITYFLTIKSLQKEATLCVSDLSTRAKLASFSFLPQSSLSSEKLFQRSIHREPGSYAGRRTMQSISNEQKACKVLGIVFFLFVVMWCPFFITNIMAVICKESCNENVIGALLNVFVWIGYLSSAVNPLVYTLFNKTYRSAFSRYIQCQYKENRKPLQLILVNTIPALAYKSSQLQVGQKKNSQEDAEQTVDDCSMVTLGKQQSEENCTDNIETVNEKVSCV

By Ki is commonly meant the equilibrium dissociation constant of an inhibitor or competing ligand from its target. A low value points to higher affinity. Regarding `O=C(CCCc1ccccc1)OC(CCCN1CCC(O)(c2ccc(Cl)cc2)CC1)c1ccc(F)cc1` (racemic), the Ki in experiment [1] stood at 5.4 nM; in experiment [2], 0.98 nM. Moreover, the Ratio Ki in the experiment listed under Cavia porcellus came to 0.18.

What is called EC50 is the concentration giving half of the maximal effect. `COC(=O)[C@@]1(c2ccccc2)C[C@H]1CN1[C@@H]2CC[C@H]1C[C@@](O)(c1ccc(Cl)cc1)C2`: the figures for the Ki in experiment [1] and in experiment [2] were 520 nM and 25.2 nM, respectively. The Ratio Ki in the experiment filed under Cavia porcellus turned out to be 0.05. For the same compound, the result in [3], in experiment [4], in experiment [5], in experiment [6], in experiment [7] and in [8] was Active. Further, the outcome (in experiment [9]; with LNCaP; in the experiment on PC-3) was Active. Further, in experiment [10], the EC50 was found to be 2300 nM. Besides, in experiment [11], the Alpha max is on record as 0.4.

With `COC(=O)[C@]1(c2ccccc2)C[C@@H]1CN1CCC(O)(c2ccccc2)CC1`, the values for the Ki in experiment [1] and in experiment [2] were 5.02 nM and 28.2 nM, respectively. The Ratio Ki in the experiment filed under Cavia porcellus was 5.6.

`COC(=O)[C@]1(c2ccccc2)C[C@@H]1CN1C2C=C(c3ccc(Cl)cc3)CC1CC2` (mixture of isomers): the Ki in experiment [1] is 397 nM; in experiment [2], 943 nM. The Ratio Ki in the experiment filed under Cavia porcellus was 2.4.

Consider `COC(=O)[C@]1(c2ccccc2)C[C@@H]1CN1[C@@H]2CC[C@H]1C[C@@](O)(c1ccc(Cl)cc1)C2`, for which the Ki turned out to be 44 nM in [1] and 58.3 nM in [2]. In the experiment listed under Cavia porcellus, the Ratio Ki was 1.3.

As for `Cc1ccccc1NC(=N)Nc1ccccc1C` [DITOLYLGUANIDINE], in [2], the Ki was determined as 23 nM.

In the case of `COC(=O)[C@H]1[C@@H](OC(=O)c2ccccc2)C[C@@H]2CC[C@H]1N2C`, the inhibition result in experiment [12] is “inactive”.

Turning to `COC(=O)[C@@]1(c2ccccc2)C[C@H]1CN1CCC(O)(c2ccccc2)CC1`, the values for the inhibition constant (Ki) in experiment [1] and in experiment [2] were 7.01 nM and 571 nM, respectively. For the same compound, the Ratio Ki in the experiment filed under Cavia porcellus worked out at 81.4. For the same compound, the outcome in experiment [3], in experiment [4], in experiment [5], in experiment [6], in [7] and in experiment [8] was Active. In addition, the result in experiment [9] was Active. Further, the inhibition entry in [12] is “Active”. Moreover, the outcome with Rattus norvegicus [13] was inactive. Besides, the Activity with Rattus norvegicus [14] is given as 118.2%.

Consider `COC(=O)[C@]1(c2ccccc2)C[C@@H]1CN1CCC(O)(c2ccc(Cl)cc2)CC1`, for which the Ki in experiment [1] came to 3.95 nM; in experiment [2], 21.9 nM. Besides, the inhibition entry in [12] is “Active”.

For the compound `COC(=O)[C@@]1(c2ccccc2)C[C@H]1CN1C2C=C(c3ccc(Cl)cc3)CC1CC2` (mixture of isomers), the Ki in [1] stood at 198 nM; in experiment [2], 565 nM. The Ratio Ki in the experiment filed under Cavia porcellus turned out to be 2.8.

In [2], `O=C(CCCN1CCC(O)(c2ccc(Cl)cc2)CC1)c1ccc(F)cc1` [HALOPERIDOL] returned a Ki of 16 nM.

On to `COC(=O)[C@@]1(c2ccccc2)C[C@H]1CN1CCC(O)(c2ccc(Cl)cc2)CC1`, for which the Ki in experiment [1] is 5.61 nM; in [2] it was 23.4 nM.

(Values after ChEMBL document CHEMBL1772975, “Novel potent and selective σ ligands: evaluation of their agonist and antagonist properties” (J Med Chem, 2011).)
